Among the data in ChEMBL document CHEMBL4385599, “Neutral sphingomyelinase 2 inhibitors based on the 4-(1H-imidazol-2-yl)-2,6-dialkoxyphenol scaffold” (Eur J Med Chem, 2019) are Ratio IC50 and IC50 values, retold here.

For test [1], the species on record is Homo sapiens. In words: Selectivity index, ratio of IC50 for alkaline phosphatase (unknown origin) to IC50 for Inhibition of human recombinant nSMase expressed in HEK293 cells. The format is cell-based.
Test [2] in a line: Selectivity index, ratio of IC50 for horseradish peroxidase to IC50 for Inhibition of human recombinant nSMase expressed in HEK293 cells. It counts as cell-based.
The species entered for test [3] is Homo sapiens. In words: Selectivity index, ratio of IC50 for choline oxidase (unknown origin) to IC50 for Inhibition of human recombinant nSMase expressed in HEK293 cells. The format is cell-based.
Test [4] concerns the target T1, Sphingomyelin phosphodiesterase 3 (Homo sapiens, UniProt Q9NY59).
T1 sequence (Q9NY59 whole entry): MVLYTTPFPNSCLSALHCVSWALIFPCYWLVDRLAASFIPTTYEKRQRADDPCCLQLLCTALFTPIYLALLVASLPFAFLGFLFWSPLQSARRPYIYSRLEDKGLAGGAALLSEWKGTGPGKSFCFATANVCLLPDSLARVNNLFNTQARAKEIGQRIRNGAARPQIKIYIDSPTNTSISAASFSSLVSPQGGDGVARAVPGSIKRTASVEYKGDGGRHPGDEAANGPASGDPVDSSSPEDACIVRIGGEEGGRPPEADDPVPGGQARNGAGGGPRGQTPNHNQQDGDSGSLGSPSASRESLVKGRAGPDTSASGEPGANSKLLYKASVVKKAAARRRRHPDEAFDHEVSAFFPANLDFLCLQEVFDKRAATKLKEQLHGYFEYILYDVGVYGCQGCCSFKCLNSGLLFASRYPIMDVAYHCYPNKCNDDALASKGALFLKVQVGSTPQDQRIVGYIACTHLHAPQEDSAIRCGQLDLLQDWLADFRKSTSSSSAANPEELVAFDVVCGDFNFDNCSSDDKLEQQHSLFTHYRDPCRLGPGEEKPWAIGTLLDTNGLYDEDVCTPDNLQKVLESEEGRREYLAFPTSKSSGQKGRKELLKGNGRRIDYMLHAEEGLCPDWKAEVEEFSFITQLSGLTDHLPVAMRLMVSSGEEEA
The test can be described thus: Inhibition of human recombinant nSMase expressed in HEK293 cells using sphingomyelin as substrate by alkaline phosphatase, choline oxidase and horseradish peroxidase dependent H2O2 detection based fluorescence coupled assay. In a few lines:
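Fluorescence-based coupled assay with human recombinant nSMase2, alkaline phosphatase and choline oxidase; IC50 values are mean ± SD of at least three experiments.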

On to `COc1cc(-c2ncc(C)[nH]2)cc(OC)c1O`, for which the Ratio IC50 in test [1], in test [2] and in test [3] was < 5 in each case. For the same compound, the IC50 in test [4] amounted to 220 nM.

For `COc1cc(-c2nc(-c3ccc(C)cc3)c[nH]2)cc(OC)c1O`, the Ratio IC50 in test [1], in test [2] and in test [3] was > 5 throughout. In test [4], the IC50 is 130 nM.

Take `COc1cc(-c2ncc(-c3ccccc3)[nH]2)cc(OC)c1O`: the Ratio IC50 in test [1], in test [2] and in test [3] was > 5 each time.

Regarding `COc1cc(-c2nc(-c3ccccc3)c(-c3cccs3)[nH]2)cc(OC)c1OC`, the Ratio IC50 in test [1], in test [2] and in test [3] was > 5 each time. For the same compound, in test [4], the IC50 was > 100000 nM.

For the compound `Oc1ccccc1-c1nc(-c2ccccc2)c(-c2cccs2)[nH]1`, the Ratio IC50 in test [1], in test [2] and in test [3] was > 5 throughout. The 50% inhibitory concentration (IC50) in test [4] is > 100000 nM.

For the compound `Oc1c(OC2CCCC2)cc(-c2nc(-c3ccccc3)c(-c3cccs3)[nH]2)cc1OC1CCCC1`, the Ratio IC50 in test [1], in test [2] and in test [3] was > 5 in each case. Also, in test [4], the IC50 was found to be 120 nM.

`COc1cc(-c2nc3c([nH]2)CCCC3)cc(OC)c1O`: the Ratio IC50 in test [1], in test [2] and in test [3] was < 5 throughout. In addition, in test [4], the IC50 is 420 nM.

For `COc1cc(C2=NCCN2)cc(OC)c1O`, the Ratio IC50 in test [1], in test [2] and in test [3] was > 5 each time. In addition, the IC50 in test [4] was > 100000 nM.

Turning to `COc1cc(-c2nc(-c3ccccc3)c(-c3cccs3)[nH]2)ccc1O`, the Ratio IC50 in test [1], in test [2] and in test [3] was > 5 in each case.

In the case of `CCCCc1[nH]c(-c2cc(OC)c(O)c(OC)c2)nc1C`, the Ratio IC50 in test [1], in test [2] and in test [3] was > 5 throughout.

Turning to `Oc1ccc(-c2nc(-c3ccccc3)c(-c3cccs3)[nH]2)cc1`, the Ratio IC50 in test [1], in test [2] and in test [3] was < 5 in each case. In addition, the IC50 in test [4] is 2100 nM.

As for `Oc1cccc(-c2nc(-c3ccccc3)c(-c3cccs3)[nH]2)c1`, the Ratio IC50 in test [1], in test [2] and in test [3] was > 5 each time. Further, the IC50 in test [4] is > 100000 nM.

Consider `CC(C)(C)Oc1cc(-c2nc(-c3ccccc3)c(-c3cccs3)[nH]2)cc(OC(C)(C)C)c1O`, for which the Ratio IC50 in test [1], in test [2] and in test [3] was > 5 in each case. Besides, the IC50 in test [4] came to 520 nM.

Turning to `COc1cc(-c2nc(C)c(C)[nH]2)cc(OC)c1O`, the Ratio IC50 in test [1], in test [2] and in test [3] was < 5 in each case. Moreover, in test [4], the IC50 amounted to 520 nM.

Regarding `Oc1c(Cl)cc(-c2nc(-c3ccccc3)c(-c3cccs3)[nH]2)cc1Cl`, the Ratio IC50 in test [1], in test [2] and in test [3] was > 5 each time. In addition, the IC50 in test [4] was > 100000 nM.

Regarding `COc1cc(-c2ncc[nH]2)cc(OC)c1O`, the Ratio IC50 in test [1], in test [2] and in test [3] was > 5 each time. For the same compound, in test [4], the IC50 amounted to 420 nM.

For `COc1cc(OC)cc(-c2nc(-c3ccccc3)c(-c3cccs3)[nH]2)c1`, the Ratio IC50 in test [1], in test [2] and in test [3] was > 5 in each case.

Regarding `COc1cc(-c2nc(-c3ccco3)c(-c3ccco3)[nH]2)cc(OC)c1O`, the Ratio IC50 in test [1], in test [2] and in test [3] was > 5 each time. Moreover, the IC50 in test [4] came out at 40 nM.

As for `COc1cc(-c2nc(-c3cccs3)c(-c3cccs3)[nH]2)cc(OC)c1O`, the Ratio IC50 in test [1], in test [2] and in test [3] was > 5 throughout.
